# According to ChEMBL document CHEMBL3769310, “Scouting new sigma receptor ligands: Synthesis, pharmacological evaluation and molecular modeling of 1,3-dioxolane-based structures and derivatives” (Eur J Med Chem, 2016):
# The source made the active and inactive calls.
# How the values were obtained:
# HeLa [1] = assay: Selectivity ratio of Ki for sigma-2 receptor in guinea pig brain membranes to Ki for human 5-HT1A expressed in human HeLa cells; assay type: cell-based
# [2] = target: T1, 5-hydroxytryptamine receptor 1A (Homo sapiens, UniProt P08908); assay: Displacement of [3H]8-OH-DPAT from human 5-HT1A expressed in human HeLa cells after 30 mins; assay type: cell-based
# T1 sequence (P08908 whole entry): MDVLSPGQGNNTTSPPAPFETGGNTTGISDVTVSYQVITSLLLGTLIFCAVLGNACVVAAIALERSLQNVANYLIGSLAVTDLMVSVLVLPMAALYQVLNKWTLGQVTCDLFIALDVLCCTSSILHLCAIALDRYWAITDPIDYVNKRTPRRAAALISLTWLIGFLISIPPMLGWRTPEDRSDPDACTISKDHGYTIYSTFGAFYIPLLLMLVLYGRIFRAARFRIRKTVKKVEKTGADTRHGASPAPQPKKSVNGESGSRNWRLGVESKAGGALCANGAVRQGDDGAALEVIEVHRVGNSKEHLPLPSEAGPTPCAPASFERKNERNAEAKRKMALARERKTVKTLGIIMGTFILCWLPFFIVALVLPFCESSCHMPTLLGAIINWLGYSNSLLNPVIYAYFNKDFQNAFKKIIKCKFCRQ
# Cavia porcellus = species on record: Cavia porcellus; assay: Selectivity ratio of Ki for sigma-1 receptor in guinea pig brain membranes to Ki for sigma-2 receptor in guinea pig brain membranes; assay type: cell membranes
# HeLa [3] = assay: Selectivity ratio of Ki for sigma-1 receptor in guinea pig brain membranes to Ki for human 5-HT1A expressed in human HeLa cells; assay type: cell-based
# [4] = target: Sigma non-opioid intracellular receptor 1 (Cavia porcellus, UniProt Q60492); assay: Displacement of [3H]-(+)-pentazocine from sigma-1 receptor in guinea pig brain membranes after 150 mins by liquid scintillation counting method; assay type: cell membranes, Membrane
# [5] = Displacement of [3H]DTG from sigma-2 receptor in guinea pig brain membranes after 120 mins by liquid scintillation counting method; assay type: cell membranes, Cavia porcellus, Membrane
# Procedure, shortened: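 Nonspecific with 5 µM DTG. Stopped with ice-cold 10 mM Tris pH 8.0, filtered on PEI-soaked GF/B, scintillation counted. Ki from duplicates, three experiments.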
# Rattus norvegicus = assay: Analgesic activity in Sprague-Dawley rat assessed as withdrawal latency at 1 mg/kg, sc measured after 30 to 120 mins by tail flick test; assay type: functional, organism-based
# Procedure, shortened: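 Male Sprague-Dawley rats, 180–200 g, 8–10 per group, dosed s.c. Radiant heat tail-flick with I.R. source on lower third of tail at 25 ± 1 °C. Basal latency 3–4 s, taken as mean of three readings at 5 min intervals. Cut-off 10 s. Latencies read at 30, 45, 60, 90 and 120 min after injection; saline group as control. Blinded observers; mean ± SE, two-way ANOVA then t test.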
# Chain of Sigma non-opioid intracellular receptor 1 (Q60492 whole entry): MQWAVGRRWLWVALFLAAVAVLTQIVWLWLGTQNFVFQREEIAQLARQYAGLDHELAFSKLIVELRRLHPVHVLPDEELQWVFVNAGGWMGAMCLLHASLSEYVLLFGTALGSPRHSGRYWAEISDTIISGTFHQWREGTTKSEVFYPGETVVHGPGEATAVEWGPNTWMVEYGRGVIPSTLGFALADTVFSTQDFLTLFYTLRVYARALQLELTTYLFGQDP
SMILES,Ratio Ki (HeLa [1]),Ki [2],Ratio Ki (Cavia porcellus),Ratio Ki (HeLa [3]),Ki [4],pKi [5],Activity (Rattus norvegicus)
O=C1C(CN2CCC(Cc3ccccc3)CC2)CCC1(c1ccccc1)c1ccccc1 (centres undefined),1,> 1000 nM,2,1,1120 nM,5.66,
c1ccc(CC2CCN(C[C@@H]3CO[C@@](c4ccccc4)(C4CCCCC4)O3)CC2)cc1 (relative stereo),> 19,> 1000 nM,3,> 19,52.5 nM,6.84,
c1ccc(CN2CCN(C[C@@H]3CO[C@@](c4ccccc4)(C4CCCCC4)O3)CC2)cc1 (relative stereo),> 56,> 1000 nM,1,> 56,30.9 nM,7.75,
O[C@H]1[C@@H](CN2CCC(Cc3ccccc3)CC2)CCC1(c1ccccc1)c1ccccc1 (relative stereo),0.02,7.59 nM,8,0.02,282 nM,5.66,
c1ccc(CN2CCN(CCOC(c3ccccc3)c3ccccc3)CC2)cc1,> 89,> 1000 nM,1,> 89,20.4 nM,7.95,
OCC(CN1CCC(Cc2ccccc2)CC1)OC(c1ccccc1)c1ccccc1 (centres undefined),2.5,417 nM,1,2.5,200 nM,6.56,
c1ccc(CN2CCN(CC3COC(C4CCCCC4)(C4CCCCC4)O3)CC2)cc1 (centres undefined),> 29,> 1000 nM,2,> 29,3.39 nM,8.3,
c1ccc(CC2CCN(CC3CSC(c4ccccc4)(c4ccccc4)S3)CC2)cc1 (centres undefined),> 66,> 1000 nM,5,> 66,15.1 nM,7.11,
O=C1C(CN2CCN(Cc3ccccc3)CC2)CCC1(c1ccccc1)c1ccccc1 (centres undefined),> 1.5,> 1000 nM,20,> 1.5,646 nM,4.9,
c1ccc(CC2CCN(CC3COC(C4CCCCC4)(C4CCCCC4)O3)CC2)cc1 (centres undefined),> 5,> 1000 nM,> 5,> 5,209 nM,< 6,
O[C@H]1[C@@H](CN2CCN(Cc3ccccc3)CC2)CCC1(c1ccccc1)c1ccccc1 (relative stereo),0.2,7.24 nM,6.8,0.2,35.5 nM,6.62,
c1ccc(CN2CCN(CC3COc4ccccc4O3)CC2)cc1 (centres undefined),,,,,15.8 nM,7.55,
c1ccc(CC2CCN(CCOC(c3ccccc3)c3ccccc3)CC2)cc1,> 18,> 1000 nM,3,> 18,56.2 nM,6.77,
c1ccc(CC2CCN(CC3COc4ccccc4O3)CC2)cc1 (centres undefined),,,,,16.6 nM,7.6,
O[C@@H]1[C@@H](CN2CCC(Cc3ccccc3)CC2)CCC1(c1ccccc1)c1ccccc1 (relative stereo),0.21,50.1 nM,39,0.21,229 nM,5.05,
c1ccc(CN2CCN(CC3CSC(c4ccccc4)(c4ccccc4)S3)CC2)cc1 (centres undefined),> 3,> 1000 nM,8,> 3,302 nM,5.64,
c1ccc(CN2CCN(CC3CCC(c4ccccc4)(c4ccccc4)O3)CC2)cc1 (centres undefined),> 11,> 1000 nM,3,> 11,87.1 nM,6.65,
c1ccc(CC2CCN(CC3CSC(c4ccccc4)(c4ccccc4)O3)CC2)cc1 (centres undefined),> 83,,2,> 83,12 nM,7.55,
c1ccc(CN2CCN(C[C@H]3CO[C@@](c4ccccc4)(C4CCCCC4)O3)CC2)cc1 (relative stereo),> 933,> 1000 nM,15,> 933,1.07 nM,7.79,
c1ccc(CN2CCN(CC3CSC(c4ccccc4)(c4ccccc4)O3)CC2)cc1 (centres undefined),> 16,,3,> 16,63.1 nM,6.67,
c1ccc(CC2CCN(C[C@H]3CO[C@@](c4ccccc4)(C4CCCCC4)O3)CC2)cc1,> 18,> 1000 nM,7,> 18,56.2 nM,6.43,
c1ccc(CN2CCN(CC3COC(c4ccccc4)(c4ccccc4)O3)CC2)cc1 (centres undefined),> 589,> 1000 nM,3,> 589,1.7 nM,8.38,
c1ccc(CC2CCN(CC3CCC(c4ccccc4)(c4ccccc4)O3)CC2)cc1 (centres undefined),> 6,> 1000 nM,1,> 6,174 nM,6.69,
OCC(CN1CCN(Cc2ccccc2)CC1)OC(c1ccccc1)c1ccccc1 (centres undefined),> 89,> 1000 nM,2,> 89,11.2 nM,7.75,
O[C@@H]1[C@@H](CN2CCN(Cc3ccccc3)CC2)CCC1(c1ccccc1)c1ccccc1 (relative stereo),3,126 nM,3,3,38 nM,7,
c1ccc(CC2CCN(CC3COC4(CCCCC4)O3)CC2)cc1 (centres undefined),81,162 nM,10,81,2 nM,7.72,
c1ccc(CC2CCN(CC3COC(c4ccccc4)(c4ccccc4)O3)CC2)cc1 (centres undefined),251,550 nM,3,251,2.19 nM,8.2,
c1ccc(CN2CCN(CC3COC4(CCCCC4)O3)CC2)cc1 (centres undefined),> 1350,> 1000 nM,47,> 1350,0.741 nM,7.46,inactive
